The nature of this data set: Toxicity liver stage against HepG2, at 10uM. It counts as cell-based. Also on record: test concentration 10 uM, cell line HepG2-A16-CD81EGFP. To be noted: human, HepG2-A16-CD81EGFP cells; read-out: INHIBITION
Put shortly:
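Uninfected HepG2-A16-CD81EGFP cells, 3 × 10^3 per well, 1536-well, plated on prespotted compound at 10 μM final, parasite-free screening media added to match infected plates; puromycin 10 μM positive, DMSO 0.5% negative; run in parallel with 48 h PbLuc assay at 37 °C, 5% CO2; viability by CellTiter-Glo luminescence, normalized to controls.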
As to `CN(c1nc(Cn2cnccc2=O)cs1)C1CC1`, the cytotoxicity at 10 µM is -6.59%.
Turning to `CCOc1ncccc1NC(=O)NC1CCN(C(C)=O)CC1`, the cytotoxicity at 10 µM is -6.47%.
Take `Cc1cccc(CN2Cc3ccnn3CC(COCC3CC3)C2)n1` (stereo not drawn): the cytotoxicity at 10 µM worked out at 2.13%.
Then `CN(C)C(=O)N1CCN(Cc2ccccc2)[C@@H]2CS(=O)(=O)C[C@@H]21`, with -12.6%.
Then `N#Cc1ccc(CCC(=O)N2CCC(CN3CCOCC3)CC2)cc1`, with -4.97%.
As for `CC(NC1(CNC(=O)Cn2cccn2)CCOCC1)c1ccccc1` (stereo not drawn), the cytotoxicity at 10 µM was -3.07%.
`Cn1ncc2c(NC3CCC(N)CC3)nc(C(C)(C)C)nc21` (stereo not drawn): the cytotoxicity at 10 µM is 8%.
For the compound `CCCn1nc(C)c(C(=O)N(C)[C@@H]2CC[C@@H](OC)[C@@H]2O)c1C`, the cytotoxicity at 10 µM was found to be 4.36%.
On to `O=C(N[C@@H]1CN(Cc2cccs2)[C@@H]2COC[C@@H]21)C1CCC1`, for which the cytotoxicity at 10 µM is 9.34%.
On to `CCc1c(C)nc(C)nc1N1CCC(NCCSc2nnnn2C)CC1`, for which the cytotoxicity at 10 µM was -15.9%.
Under `O=C(NCc1ccco1)[C@@]12CCO[C@@H]1CCN(CCN1CCCC1)C2` stands -3.47%.
As to `Cc1[nH]c(=O)[nH]c(=O)c1CN1CCCC(CCc2ccccc2)C1` (stereo not drawn), the cytotoxicity at 10 µM was -11.4%.
As to `Cc1nc(-c2ccsc2)ccc1C(=O)NC(C)CN1CCOCC1` (stereo not drawn), the cytotoxicity at 10 µM is -13.8%.
Then `Cc1ccoc1C(=O)NC1CCN(C(=O)Nc2ccccn2)CC1`, with 1.97%; and `O=C(CCCN1CCCCC1)NC(C(=O)O)c1cccc(F)c1` (stereo not drawn), with 1.91%.
Regarding `CC(C)c1ccc2c(c1)C1(CC(=O)Nc3[nH]ncc31)C(=O)N2C` (stereo not drawn), the cytotoxicity at 10 µM was -0.582%.
Regarding `Cc1noc(C)c1CN(C)C(=O)c1nc(N2CCCC2)ncc1Cl`, the cytotoxicity at 10 µM was -41.6%.
Then `Cc1cccc2c1nc(COCC(=O)O)n2-c1ccc(N)nc1`, with 1.77%; and `CCC(=O)N1CCN(S(=O)(=O)c2cccc(F)c2)[C@H]2CS(=O)(=O)C[C@H]21`, with -52%.
For `COc1cccnc1NC(=O)COc1c(C)cccc1C`, the cytotoxicity at 10 µM was found to be 0.819%.
As to `O=C(NCCN1CCNCC1)c1nc2ccccc2c(=O)[nH]1`, the cytotoxicity at 10 µM was 8.19%.
Turning to `Cc1cc(C)c(CNc2nc3ccccc3cc2CO)c(=O)[nH]1`, the cytotoxicity at 10 µM turned out to be 6.37%.
Turning to `Cc1cc(C)n(-c2ccc(N3CCCSCC3)nc2)n1`, the cytotoxicity at 10 µM is -2.08%.
Turning to `COc1ccc(C)cc1CC(=O)Nc1cc(C)n[nH]1`, the cytotoxicity at 10 µM came out at 0.503%.
Under `c1cn2c(n1)CO[C@@H](CNCc1ccc3c(c1)OCO3)C2` stands 2%.
Consider `CCCNc1ccc(C(=O)NCCc2cccc(Cl)c2)cn1`, for which the cytotoxicity at 10 µM came to 1.17%.
Take `CCN1CCC(CC(=O)NCCc2nc(O)cc(O)n2)CC1`: the cytotoxicity at 10 µM was -4.76%.
`CC(O)CN1CCN(C(=O)c2cn(-c3ccccc3Cl)nn2)CC1` (stereo not drawn): the cytotoxicity at 10 µM was found to be 0.361%.
Under `COc1ccc(OC)c(C2SCC(=O)Nc3n[nH]cc32)c1` (stereo not drawn) stands 12.8%; under `COc1ccc(S(=O)(=O)NCCC(=O)NCc2ccoc2)cc1OC`, 10.8%.
Then `CCN1CCN(c2ccc(CNC(=O)c3cc(C)on3)cn2)CC1`, with -11%.
In the case of `Cc1ccc(CN2CC[C@@]3(O)CCN(S(=O)(=O)N(C)C)C[C@H]3C2)cc1C`, the cytotoxicity at 10 µM was -1.42%.
Under `Cc1cn2nc(N3CCn4c(nnc4C(C)C)C3)sc2n1` stands 5.73%; under `Cc1cc(-c2ccccc2C(=O)O)nc(C2CCCCN2C)n1` (stereo not drawn), -0.168%.
Regarding `COCCNC(=O)[C@H]1CN2CCC1C[C@@H]2Cn1cc(C(C)(C)C)nn1` (stereo partly drawn), the cytotoxicity at 10 µM was 7.95%.
Regarding `CCC(C)(C)NC(=O)C1CC(=O)N(CC2CC2)C1` (stereo not drawn), the cytotoxicity at 10 µM was -4.72%.
Regarding `Cc1noc(C)c1CCC(=O)N1CCCN(C)CC1`, the cytotoxicity at 10 µM is -14.1%.
Turning to `CC(=O)N1[C@@H](C(=O)NCC2CC2)C[C@@H]2CN(Cc3ccco3)C[C@@H]21`, the cytotoxicity at 10 µM was 4.22%.

Source of the values: ChEMBL document CHEMBL4513216, “Probing the Open Global Health Chemical Diversity Library for Multistage-Active Starting Points for Next-Generation Antimalarials” (ACS Infect Dis, 2020).
